# Results reported in ChEMBL document CHEMBL1150415 (J Med Chem, 2008).
# Calls of active or inactive are those of the source. The rule behind the calls is not given here.
# Columns and labels:
# [1] = tested on: Rattus norvegicus; assay: Reduction in synovitis damage in Freund's adjuvant-induced arthritis Lewis rat model at 25 mg/kg, po for 11 days; format: functional, organism-based; design: dose 25 mg/kg
# Method in brief: (§1)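 Arthritis was induced in Lewis rats by intradermal complete Freund's adjuvant at the base of the tail. Oral treatment began on day 8, when mean clinical joint scores were 12, and continued for 11 days. Tarsal joints were taken at necropsy and lesions were scored histologically in blinded fashion.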
# [2] = tested on: Rattus norvegicus; assay: Reduction in synovitis damage in Freund's adjuvant-induced arthritis Lewis rat model at 5 mg/kg, po for 11 days; format: functional, organism-based; design: dose 5 mg/kg; method in brief: as §1
# [3] = tested on: Rattus norvegicus; assay: Reduction in cartilage damage in Freund's adjuvant-induced arthritis Lewis rat model at 50 mg/kg, po for 11 days; format: functional, organism-based; design: dose 50 mg/kg; method in brief: as §1
# [4] = tested on: Rattus norvegicus; assay: Reduction in cartilage damage in Freund's adjuvant-induced arthritis Lewis rat model at 25 mg/kg, po for 11 days; format: functional, organism-based; design: dose 25 mg/kg; method in brief: as §1
# [5] = tested on: Rattus norvegicus; assay: Reduction in cartilage damage in Freund's adjuvant-induced arthritis Lewis rat model at 5 mg/kg, po for 11 days; format: functional, organism-based; design: dose 5 mg/kg; method in brief: as §1
# [6] = tested on: Ovis aries; assay: Effect on late asthmatic response in Ascaris Suum antigen-induced reversible airway bronchoconstriction sheep model assessed as reduction in lung resistance at 10 mg/kg, po bid administered 2 hrs before antigen challenge measured 5 to 8 hrs after challenge; format: functional; design: scale not given: the % may be the effect or the level left
# [7] = tested on: Rattus norvegicus; assay: Reduction in synovitis damage in Freund's adjuvant-induced arthritis Lewis rat model at 50 mg/kg, po for 11 days; format: functional, organism-based; design: dose 50 mg/kg; method in brief: as §1
# [8] = Plasma concentration in adjuvant-induced arthritis Lewis rat model at 25 mg/kg, po after 4 hrs; format: ADME, organism-based; design: dose 25 mg/kg, route oral
# [9] = Inhibition of cytosolic phospholipase A2alpha at 0.020 uM
# Method in brief: (§2)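 Isolated enzyme activity on PAPC (1-palmitoyl-2-arachidonoyl-sn-glycero-3-phosphocholine) liposome substrate.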
# [10] = target: T1, Cytosolic phospholipase A2 beta (Homo sapiens) (UniProt P0C869); assay: Inhibition of cytosolic phospholipase A2beta at 0.5 uM; method in brief: as §2
# T1 sequence (whole entry): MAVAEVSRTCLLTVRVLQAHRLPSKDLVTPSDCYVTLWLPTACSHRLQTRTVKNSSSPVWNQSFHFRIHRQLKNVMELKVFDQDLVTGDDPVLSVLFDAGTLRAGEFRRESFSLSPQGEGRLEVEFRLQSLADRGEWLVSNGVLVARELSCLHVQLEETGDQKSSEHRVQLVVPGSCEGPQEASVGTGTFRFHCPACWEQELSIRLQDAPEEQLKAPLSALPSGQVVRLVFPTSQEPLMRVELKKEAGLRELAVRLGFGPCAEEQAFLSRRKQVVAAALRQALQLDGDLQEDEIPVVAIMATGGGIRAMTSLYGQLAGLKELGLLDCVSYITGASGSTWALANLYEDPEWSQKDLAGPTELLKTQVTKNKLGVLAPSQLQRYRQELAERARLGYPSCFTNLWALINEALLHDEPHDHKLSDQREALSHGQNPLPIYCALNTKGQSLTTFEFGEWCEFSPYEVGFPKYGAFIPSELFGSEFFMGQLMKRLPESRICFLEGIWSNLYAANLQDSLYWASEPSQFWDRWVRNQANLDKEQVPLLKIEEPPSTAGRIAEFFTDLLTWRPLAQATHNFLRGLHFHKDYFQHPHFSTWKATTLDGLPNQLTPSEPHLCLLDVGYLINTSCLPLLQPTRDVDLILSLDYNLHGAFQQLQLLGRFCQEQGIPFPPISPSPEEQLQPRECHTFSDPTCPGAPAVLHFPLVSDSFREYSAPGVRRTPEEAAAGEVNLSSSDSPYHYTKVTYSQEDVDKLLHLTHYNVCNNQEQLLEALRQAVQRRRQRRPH
# [11] = target: T2, Cytosolic phospholipase A2 gamma (Homo sapiens) (UniProt Q9UP65); assay: Inhibition of cytosolic phospholipase A2gamma at 0.5 uM; method in brief: as §2
# T2 sequence (whole entry): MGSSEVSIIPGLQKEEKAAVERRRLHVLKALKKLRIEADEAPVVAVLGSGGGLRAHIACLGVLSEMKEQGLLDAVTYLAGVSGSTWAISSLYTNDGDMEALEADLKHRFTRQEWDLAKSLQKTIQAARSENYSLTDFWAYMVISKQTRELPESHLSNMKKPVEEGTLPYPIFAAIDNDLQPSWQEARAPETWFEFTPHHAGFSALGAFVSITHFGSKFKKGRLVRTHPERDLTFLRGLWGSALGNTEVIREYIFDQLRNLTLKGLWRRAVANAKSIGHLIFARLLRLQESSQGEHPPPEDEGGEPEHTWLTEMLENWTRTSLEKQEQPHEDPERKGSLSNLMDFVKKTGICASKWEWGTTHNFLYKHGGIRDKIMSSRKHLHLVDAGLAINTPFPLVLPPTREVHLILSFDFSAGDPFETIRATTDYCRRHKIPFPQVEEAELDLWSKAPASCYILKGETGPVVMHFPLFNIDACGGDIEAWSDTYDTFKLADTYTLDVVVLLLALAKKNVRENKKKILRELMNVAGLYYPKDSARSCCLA
# [12] = Inhibition of cytosolic phospholipase A2alpha
# [13] = Inhibition of secreted phospholipase A2 at 0.5 uM
# Method in brief: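 Type II secreted PLA2 activity measured with PAPE (1-palmitoyl-2-arachidonoyl-sn-glycero-3-phosphoethanolamine) liposomes as substrate.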
# [14] = Oral bioavailability in rat; format: ADME, organism-based; settings: in vivo
# [15] = tested on: Rattus norvegicus; assay: Inhibition of PGE2 production in carrageenan-stimulated orally dosed rat air pouch model after 6 hrs; format: functional; settings: po
# Method in brief: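 Carrageenan was injected into a preformed air pouch 2 h after oral drug. Pouch contents were removed 6 h later and PGE2 was quantified.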
# [16] = tested on: Rattus norvegicus; assay: Inhibition of carrageenan-induced paw edema in po dosed Sprague-Dawley rat administered 2 hrs before carrageenan challenge; format: functional
# [17] = Inhibition of cytosolic phospholipase A2alpha by GLU micelle assay
# Method in brief: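 Micellar assay with 7-hydroxycoumarinyl-γ-linolenate (GLU) substrate, presenting inhibitor and substrate to the enzyme in high-lipid micelles. Each run gives the mean of duplicate assays, and values come from at least two runs.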
# [18] = tested on: MC9; assay: Inhibition of LTB4 production in mouse MC9 cells; format: functional, cell-based
# [19] = tested on: MC9; assay: Inhibition of PGF2alpha production in mouse MC9 cells; format: functional, cell-based
# [20] = tested on: MC9; assay: Inhibition of PGF2apha production in arachidonic acid-stimulated mouse MC9 cells; format: functional, cell-based
# [21] = tested on: Blood; assay: Inhibition of TXB2 production in human whole blood at 0.15 uM; format: functional
# Method in brief: (§3)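 Human whole blood stimulated with calcium ionophore A23187 at 30 µM. Several arachidonic acid metabolites (LTB4, PGE2, PGF2α, TXB2) and PAF production were quantified.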
# [22] = tested on: Blood; assay: Inhibition of LTB4 production in human whole blood at 0.15 uM; format: functional; method in brief: as §3
# [23] = tested on: Blood; assay: Inhibition of PGE2 production in human whole blood at 0.15 uM; format: functional; method in brief: as §3
# [24] = tested on: Blood; assay: Inhibition of PGF2alpha production in human whole blood at 0.15 uM; format: functional; method in brief: as §3
# [25] = tested on: Blood; assay: Inhibition of PAF production in human whole blood at 0.15 uM; format: functional; method in brief: as §3
# [26] = Plasma concentration in collagen-induced arthritis mouse model at 100 mg/kg, po twice daily after 3 hrs; format: ADME, organism-based; design: dose 100 mg/kg, route oral
# [27] = tested on: Mus musculus; assay: Plasma concentration in collagen-induced arthritis mouse model at 100 mg/kg, po twice daily after 12 to 14 hrs; format: ADME, organism-based; design: dose 100 mg/kg, route oral; settings: in vivo
# [28] = Plasma concentration in adjuvant-induced arthritis Lewis rat model at 50 mg/kg, po after 4 hrs; format: ADME, organism-based; design: dose 50 mg/kg, route oral
# [29] = Plasma concentration in adjuvant-induced arthritis Lewis rat model at 5 mg/kg, po after 4 hrs; format: ADME, organism-based; design: dose 5 mg/kg, route oral
# [30] = Plasma concentration in adjuvant-induced arthritis Lewis rat model at 50 mg/kg, po after 16 hrs; format: ADME, organism-based; design: dose 50 mg/kg, route oral
# [31] = Plasma concentration in adjuvant-induced arthritis Lewis rat model at 25 mg/kg, po after 16 hrs; format: ADME, organism-based; design: dose 25 mg/kg, route oral
# [32] = Plasma concentration in adjuvant-induced arthritis Lewis rat model at 5 mg/kg, po after 16 hrs; format: ADME, organism-based; design: dose 5 mg/kg, route oral
# [33] = target: Prostaglandin G/H synthase 2, cyclooxygenase-2 (Homo sapiens) (UniProt P35354); assay: Inhibition of COX2-dependent PGE2 production in IL1B stimulated human A549 cells at 0.040 uM
# Chain of Prostaglandin G/H synthase 2, cyclooxygenase-2 (Homo sapiens) (P35354 whole entry, looked up): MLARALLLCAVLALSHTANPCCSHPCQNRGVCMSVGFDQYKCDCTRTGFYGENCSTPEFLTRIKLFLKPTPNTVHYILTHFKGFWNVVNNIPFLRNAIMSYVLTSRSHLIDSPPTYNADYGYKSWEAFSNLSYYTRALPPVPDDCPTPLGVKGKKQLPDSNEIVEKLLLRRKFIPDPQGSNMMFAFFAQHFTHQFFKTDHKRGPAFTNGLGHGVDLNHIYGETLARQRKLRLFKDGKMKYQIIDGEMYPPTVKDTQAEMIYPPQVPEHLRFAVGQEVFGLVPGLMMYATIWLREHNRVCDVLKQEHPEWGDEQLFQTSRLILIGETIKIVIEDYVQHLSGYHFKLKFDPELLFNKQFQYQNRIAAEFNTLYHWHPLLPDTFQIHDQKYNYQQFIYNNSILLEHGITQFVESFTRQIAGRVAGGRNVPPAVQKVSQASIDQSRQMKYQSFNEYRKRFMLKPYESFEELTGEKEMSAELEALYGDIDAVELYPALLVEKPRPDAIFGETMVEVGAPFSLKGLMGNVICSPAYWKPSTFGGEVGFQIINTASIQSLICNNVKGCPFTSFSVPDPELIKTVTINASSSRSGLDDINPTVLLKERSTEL
# [34] = target: Prostaglandin G/H synthase 2, cyclooxygenase-2 (Homo sapiens) (UniProt P35354); assay: Inhibition of COX2-dependent PGE2 production in IL1B stimulated human A549 cells at 1 uM in presence of arachidonic acid
# [35] = tested on: Ovis aries; assay: Inhibition of acute hyperresponsiveness in Ascaris Suum antigen-induced reversible airway bronchoconstriction sheep model assessed as reduction in lung resistance at 10 mg/kg, po bid administered and measured after 16 hrs
smiles,measurement,setting,value
O=C(O)c1ccc(CCCc2c(CCNS(=O)(=O)Cc3ccc(Cl)c(Cl)c3)n(C(c3ccccc3)c3ccccc3)c3ccc(Cl)cc23)cc1 [EFIPLADIB],Activity,[1],Active
same,Activity,[2],Active
same,Activity,[3],Active
same,Activity,[4],Active
same,Activity,[5],Active
same,Activity,[6],50%
same,Activity,[7],Active
same,concentration at 4 h,[8],1130 ng/mL
same,inhibition,[9],> 90%
same,Activity,[10],inactive
same,Activity,[11],inactive
same,IC50,[12],< 10 nM
same,Activity,[13],inactive
same,bioavailability,[14],6%
same,ED50,[15],6 mg/kg
same,ED50,[16],35 mg/kg
same,IC50,[17],40 nM
same,IC50,[18],20 nM
same,IC50,[19],20 nM
same,IC50,[20],900 nM
same,inhibition at 0.15 µM,[21],57%
same,inhibition at 0.15 µM,[22],64%
same,inhibition at 0.15 µM,[23],78%
same,inhibition at 0.15 µM,[24],66%
same,inhibition at 0.15 µM,[25],50%
same,concentration at 3 h,[26],7200 ng/mL
same,Cp,[27],2315 ng/mL
same,concentration at 4 h,[28],3600 ng/mL
same,concentration at 4 h,[29],147 ng/mL
same,concentration at 16 h,[30],692 ng/mL
same,concentration at 16 h,[31],166 ng/mL
same,concentration at 16 h,[32],34 ng/mL
same,inhibition,[33],> 95%
same,Activity,[34],inactive
same,Activity,[35],Active
